Assay outcomes deposited in PubChem by several laboratories.
ABCB6 inh MLPCN – human ABCB6 transporter inhibition; Q9NP58; K562-ABCB6 porphyrin accumulation, flow cytometry, 1 h; active compounds read low; fluorescence ratio to DMSO, % at 10 µM; 360,000 tested, 0.19% active;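 active = fluorescence ratio to DMSO below 75%, the collection mean minus 3 SD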;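 note: signal is porphyrin accumulated inside mitochondria; 100% equals median channel fluorescence of DMSO control wells; lower ratio means ABCB6 inhibition with less porphyrin fluorescence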
Target sequence (Q9NP58 whole entry, looked up): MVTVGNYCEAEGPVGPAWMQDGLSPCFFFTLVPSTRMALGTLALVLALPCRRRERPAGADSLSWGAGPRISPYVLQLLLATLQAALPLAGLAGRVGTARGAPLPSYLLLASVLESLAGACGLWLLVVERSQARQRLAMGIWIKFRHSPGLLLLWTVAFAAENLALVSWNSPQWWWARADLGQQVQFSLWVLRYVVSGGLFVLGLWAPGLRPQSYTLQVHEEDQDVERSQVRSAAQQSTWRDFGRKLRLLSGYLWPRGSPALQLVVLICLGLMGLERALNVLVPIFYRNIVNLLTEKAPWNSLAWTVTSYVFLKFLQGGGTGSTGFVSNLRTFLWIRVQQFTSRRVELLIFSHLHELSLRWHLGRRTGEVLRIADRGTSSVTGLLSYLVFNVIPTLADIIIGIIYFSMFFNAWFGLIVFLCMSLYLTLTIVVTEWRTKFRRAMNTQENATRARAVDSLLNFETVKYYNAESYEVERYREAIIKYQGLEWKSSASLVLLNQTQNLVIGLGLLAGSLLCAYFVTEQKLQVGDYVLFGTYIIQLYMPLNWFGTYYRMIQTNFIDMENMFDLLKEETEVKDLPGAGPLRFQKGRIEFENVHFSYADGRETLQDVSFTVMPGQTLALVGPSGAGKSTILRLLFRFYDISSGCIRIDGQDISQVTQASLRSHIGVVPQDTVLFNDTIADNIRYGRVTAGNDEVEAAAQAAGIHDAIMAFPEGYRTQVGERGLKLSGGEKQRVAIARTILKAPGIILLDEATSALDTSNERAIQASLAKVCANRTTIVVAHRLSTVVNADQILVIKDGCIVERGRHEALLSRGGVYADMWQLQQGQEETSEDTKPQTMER
hiPSC survival – hiPSC single-cell survival enhancement; survival enhancement, % at 20 µM; 360,000 tested, 0.044% active; AID 602274; ATPlite luminescence; 100% = ROCK inhibitor wells, 0% = DMSO; in the data active = survival enhancement above about 18%;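 note: cells exposed to compounds for 16 hours before the ATP read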
Tb MetRS inh – blocks T. brucei methionyl-tRNA synthetase activity; purified T. brucei MetRS, ATP depletion, Kinase-Glo luminescence; inhibition, % at 11.9 µM; 360,000 tested, 0.4% active; AID 624268;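 active = inhibition above a per-plate cutoff of the control wells' mean inhibition plus 3 SD, cut at about 5.5% in these data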;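 note: 0% = DMSO wells median and 100% = median of wells with control inhibitor compound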
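Material: T. brucei methionyl-tRNA synthetase, purified; reagent: substrates ATP, L-methionine and bulk Escherichia coli tRNA; dosing: 11.9 µM single point; timing: 15 min plus 2 h at 25 °C; detection: luminescence of leftover ATP; evaluation: % inhibition; control set: DMSO-only wells as low control; replicates: singlicate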
MC4R barr agon – agonists of human melanocortin 4 receptor (MC4R) beta-arrestin; AID 540308; activation, % at 8.9 µM; U2OS MC4R beta-arrestin complementation, luminescence; percent of melanotan II response, DMSO zero; 360,000 tested, 0.98% active; P32245;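 active = activation above a per-plate cutoff, the mean activation of sample wells on that plate plus 3 SD, cut at about 8% in these data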
MC4R antagonist – human MC4R antagonism in cAMP assay. P32245. 360,000 tested, 0.48% active. AID 540295. inhibition, % at 6.5 µM. MC4R-expressing cells, MTII-stimulated cAMP, LANCE TR-FRET;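 active = inhibition above its plate's cutoff, the mean of tested wells on that plate plus 3 SD, cut at about 29% in these data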;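 note: 0% = Melanotan II alone and 100% = Melanotan II plus saturating MCL0020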
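System: U2OS-MC4R stable cell line; Technique: Eu-cAMP/anti-cAMP TR-FRET, emission 671 nm; Repeats: single well per compound; Also added: Melanotan II; Dosing: one concentration, 6.5 µM nominal; Schedule: 30-min compound, 1-h challenge, 1-h detection, room temperature.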
Granule exo inh – lytic granule exocytosis inhibition; TALL-104 LAMP-1 surface exposure, flow cytometry; cells stimulated with thapsigargin and PMA; 360,000 tested, 0.66% active; inhibition, % at 10 µM;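 active = inhibition above about 55%, limit read from the data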
Tb MetRS conf – Trypanosoma brucei MetRS inhibition confirmed | shares compounds with Tb MetRS inh | T. brucei MetRS enzyme, luminescence (ATP depletion) | inhibition, % at 11.9 µM | 1,400 tested, 93% active; in the data active = inhibition above about 7%
Jurkat cytotox – kills Jurkat cells in T. brucei MetRS counterscreen; 1,400 tested, 12% active; shares compounds with Tb MetRS inh; inhibition, % at 8.3 µM; Jurkat cells viability, ATP luminescence; AID 624413; in the data active = inhibition above about 15%;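 note: 0% = vehicle and 100% = reference inhibitor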
TbMetRS FP orth – T. brucei MetRS inhibition, orthogonal assay; shares compounds with Tb MetRS inh; purified T. brucei MetRS, fluorescence polarization; 1,400 tested, 44% active; inhibition, % at 11.9 µM; AID 651607; in the data active = inhibition above about 17%;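 note: 0% = vehicle wells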
An asterisk follows results filed as active; nt = no result shown. Rows were chosen to be rich in hits. Some 2.6% of all compounds tested hit in one or more screens of this group.

SMILES	ABCB6 inh MLPCN	hiPSC survival	Tb MetRS inh	MC4R barr agon	MC4R antagonist	Granule exo inh	Tb MetRS conf	Jurkat cytotox	TbMetRS FP orth
COC(=O)c1sc(-c2ccc(Cl)cc2)cc1NC(=O)COCC(=O)O	95.0	-0.7	38.3*	2.0	12.1	23.1	37.0*	8.0	24.8*
Brc1cccc(CNc2nc3ccccc3n2CCN2CCOCC2)c1	101.0	-0.1	7.5*	-2.1	8.5	1.1	20.3*	8.3	4.7
Cc1ccccc1N(CC(=O)NC(C)(C)C)C(=O)CCC(=O)Nc1nccs1	97.0	0.8	0.1	0.2	13.6	-8.0	nt	nt	nt
N#Cc1nc(COc2ccc(Cl)cc2Cl)oc1N1CCOCC1	97.0	5.5	11.2*	0.7	14.4	0.6	21.6*	7.7	6.8
OC(c1ccc(Cl)c(Cl)c1)c1ncc(-c2ccc(Cl)cc2)[nH]1 (centres undefined)	103.0	1.7	51.4*	-2.9	4.9	-6.1	86.0*	-2.1	66.1*
CCOC(=O)c1c(N)n(CCOC(=O)c2cccs2)c2nc3ccccc3nc12	92.0	-1.3	7.3*	-1.3	-4.8	-1.6	5.7*	5.9	2.0
CCOCCOC(=O)c1ccc(-n2cnc(C)n2)nc1	98.0	3.0	-0.4	0.1	9.9	-1.6	nt	nt	nt
CC(C)(CO)NC(=O)CCCOc1ccc(Cl)cc1Cl	98.0	2.2	10.9*	-2.3	1.4	3.3	13.2*	4.2	6.8
Cc1ccccc1C(=O)Nc1ccccc1C(=O)N1CCC(C)CC1	99.0	0.1	-0.3	0.1	1.5	5.7	nt	nt	nt
COc1ccc(N2CCN(C(=O)CCCCn3c(=O)[nH]c4ccsc4c3=O)CC2)cc1	100.0	0.5	6.7*	-0.1	17.3	0.5	12.6*	2.3	5.1
COC(=O)c1ccccc1NC(=O)CSc1nnnn1C1CCCCC1	90.0	-0.8	-1.0	-0.7	3.1	1.1	nt	nt	nt
C/C(=N\NC(=S)NCCc1ccccc1)c1ccc(O)cc1O	97.0	1.5	-0.6	2.8	18.2	5.7	nt	nt	nt
NC(=O)[C@@H]1CCCNc2c(I)cc([N+](=O)[O-])cc2C(=O)N[C@@H](CO)C(=O)N[C@@H](Cc2ccc(O)cc2)C(=O)N1	110.0	-3.1	7.4*	0.4	2.8	-4.8	21.0*	7.6	5.3
COc1ccc(/C=C/C2=CC(C)(C)NC(=S)N2)cc1OC	98.0	-0.5	-1.0	-1.1	-9.2	1.2	nt	nt	nt
O=C(CCCn1c(=S)[nH]c2cc3c(cc2c1=O)OCO3)N1CCN(c2ccc(Cl)cc2)CC1	105.0	5.0	8.3*	-1.1	-2.0	-0.7	69.8*	2.2	34.9*
Cc1cc2c(c(=O)n1CC1CCCO1)C(c1ccc3c(c1)OCO3)C(C#N)=C(N)O2 (centres undefined)	113.0	5.9	59.7*	0.6	4.2	0.5	75.5*	-2.9	49.1*
CCCN1CN(Cc2ccco2)c2nc3ccccc3n2C1	108.0	-2.2	20.0*	-1.1	-0.1	-0.8	17.5*	8.8	10.8
CN(C)S(=O)(=O)c1cc(NC(=O)c2ccc(-n3ccnc3)c([N+](=O)[O-])c2)ccc1Cl	89.0	-0.2	9.9*	-2.9	13.1	8.7	21.9*	33.6*	13.7
C[C@H](O)[C@@H]1CN2CCc3c([nH]c4ccccc34)[C@@H]2C[C@@H]1N(C)C(=O)Nc1cc(Cl)cc(Cl)c1	104.0	-2.7	29.0*	1.6	2.8	-3.4	58.4*	8.7	36.7*
Cc1ccc2cc(CCNC(=O)C(=O)c3c(C)[nH]c4ccccc34)c(=O)[nH]c2c1	99.0	1.0	13.4*	-0.9	-5.0	2.6	30.8*	4.6	3.6
Cc1cccc(OC(C)C(=O)N2CCCN(C)CC2)c1C (centres undefined)	93.0	-0.3	-0.1	-2.6	7.1	-0.1	nt	nt	nt
O=C(O)CN1C(=O)/C(=C\c2ccc(OC(=O)c3ccco3)cc2)SC1=S	102.0	1.5	8.8*	-1.9	2.9	-13.8	26.9*	-4.7	15.3
CCOc1c(Br)cc(C(=O)N2CCCN(C)CC2)cc1OC	96.0	-0.6	0.3	-2.5	0.5	-10.0	nt	nt	nt
CC(C)CCN(C(=O)C1=COCCO1)c1c(N)n(Cc2ccccc2)c(=O)[nH]c1=O	98.0	0.3	-0.7	0.7	-2.5	-5.5	nt	nt	nt
NC(=NCCc1c[nH]c2ccccc12)NC(=O)c1ccc(Cl)cc1	101.0	-0.4	28.9*	6.1	6.3	6.5	34.9*	1.9	15.9
SMILES	ABCB6 inh MLPCN	hiPSC survival	Tb MetRS inh	MC4R barr agon	MC4R antagonist	Granule exo inh	Tb MetRS conf	Jurkat cytotox	TbMetRS FP orth
O=C(CCCSc1nc2ccccc2[nH]1)NCc1ccccc1Cl	99.0	-0.1	10.2*	-1.9	5.0	-1.2	17.3*	6.7	6.0
O=C(NCC1CC1)c1ccc(Nc2nc3ccc(Br)cc3[nH]2)cc1	99.0	-3.2	7.3*	0.8	10.8	1.0	45.9*	8.0	20.0*
COc1cc(/C=C/C(=O)OCC(=O)c2c[nH]c3ccccc23)ccc1OC(F)F	96.0	-1.6	6.3*	0.4	14.7	-5.6	12.6*	-0.8	36.2*
COc1ccc(CC(=O)NCCC(C)C)cc1S(=O)(=O)N1CCOCC1	97.0	0.4	2.1	-1.3	-1.3	-4.6	nt	nt	nt
C/C(=N\Nc1cccc(C(=O)O)c1)c1cc2ccccc2o1	98.0	0.6	-0.6	-3.0	-4.8	-2.0	nt	nt	nt
CCn1c(C)cs/c1=N\S(=O)(=O)c1ccccc1	97.0	-1.2	-0.1	-3.4	7.5	-8.4	nt	nt	nt
CCCNc1c(NS(=O)(=O)c2ccc(C)c(C)c2)c(=O)oc2ccccc12	100.0	0.1	0.3	-1.0	1.3	16.0	nt	nt	nt
COc1cnc(-c2ccccn2)nc1Sc1ccc(C)cc1	99.0	-3.3	-0.8	1.6	10.2	0.8	nt	nt	nt
Cn1c(=O)c2c(=O)cc(N)[nH]c2n(C)c1=O	110.0	-0.6	-0.7	0.8	1.9	2.0	nt	nt	nt
Cc1ccc(Cl)c(OC(=O)C2CSC3(C)CCC(=O)N23)c1 (centres undefined)	105.0	-0.5	-0.3	-2.1	12.9	-1.5	nt	nt	nt
COc1ccc2c(c1)CCC(C)N2C(=O)C(=O)c1c[nH]c2ccccc12 (centres undefined)	96.0	0.1	11.5*	-0.8	-0.4	-1.1	17.5*	14.6	9.7
Cc1ccc2nc(-c3ccc(SCC(=O)Nc4ccc5c(c4)OCCO5)nc3)[nH]c2c1	100.0	-1.9	7.4*	-4.1	5.7	-2.2	8.6*	13.5	18.5*
CC(=O)c1cccc(OCC(O)CNCCc2ccc(Cl)cc2)c1 (centres undefined)	102.0	-0.4	-0.3	-0.5	0.6	3.5	nt	nt	nt
